Source: ChEMBL document CHEMBL4014268, “Phenolic Compounds from the Lichen Lobaria orientalis” (J Nat Prod, 2017)
Calls of active or inactive are those of the source.

Key:
Format in all cases: functional, cell-based
[1] = system: HeLa; assay: Cytotoxicity against human HeLa cells at 100 ug/ml by SRB assay
Procedure, shortened: (§1)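 Single-concentration screen at 100 μg/mL against four human cancer lines: HepG2 (liver hepatocellular carcinoma), MCF-7 (breast), NCI-H460 (lung) and HeLa (epithelial carcinoma). Cell viability was read by sulforhodamine B staining, with camptothecin as the positive control.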

[2] = system: HepG2; assay: Cytotoxicity against human HepG2 cells at 100 ug/ml by SRB assay; procedure, shortened: as §1
[3] = system: NCI-H460; assay: Cytotoxicity against human NCI-H460 cells at 100 ug/ml by SRB assay; procedure, shortened: as §1
[4] = system: MCF7; assay: Cytotoxicity against human MCF7 cells at 100 ug/ml by SRB assay; procedure, shortened: as §1

Measured: Activity

Cc1cc(O)cc(O)c1C(=O)Oc1cc(O)cc(C)c1C(=O)O
inactive: [1] | [2] | [3] | [4]

COc1cc(C)c2c3c1CO[C@H]1OC(=O)c4c(O)c(C)c(c(c41)O3)OC2=O
inactive: [1] | [2] | [3] | [4]

COC(=O)c1c(C)cc(OC)c(/C=C/C(C)=O)c1Oc1c(O)c(C)c(O)c2c1[C@@H](OC)OC2=O
inactive: [1] | [2] | [3] | [4]

Cc1cc(O)cc(OC(=O)c2c(C)cc(O)cc2O)c1
inactive: [1] | [2] | [3] | [4]

COC(=O)/C=C/c1c(OC)cc(C)c(C(=O)OC)c1Oc1c(O)c(C)c(O)c2c1[C@@H](OC)OC2=O
inactive: [1] | [2] | [3] | [4]

COc1cc(C)c2c(c1C=O)Oc1c(c(C)c(O)c3c1[C@@H](OC)OC3=O)OC2=O
inactive: [1] | [2] | [3] | [4]

COC(=O)c1c(C)cc(OC)c(CO)c1Oc1c(O)c(C)c(O)c2c1[C@@H](OC)OC2=O
inactive: [1] | [2] | [3] | [4]
